This is an account of results in ChEMBL document CHEMBL3259631, “Identification of the first potent, selective and bioavailable PPARα antagonist” (Bioorg Med Chem Lett, 2014).

As usually defined, the IC50 is the concentration needed to halve the response being measured. For orientation: solubility means the dissolved amount per volume that the medium holds. A high value points to much dissolved substance. Usually EC50 stands for the concentration needed to bring the measured effect to its halfway point. High values mean weaker potency, low ones greater potency.

Values after ≈ are worked out from the molar mass of the structure shown.

One data set has as its system Plasma. The data set is described as follows: (§1) Metabolic stability in mouse plasma assessed as compound remaining at 1 uM after 24 hrs by LC-MS/MS analysis. The class given is ADME, cell-free. The note with it: 24 h, 1 µM. Summed up:
(§2)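 A 30 mM DMSO stock was diluted to 100 µM in acetonitrile, then spiked into thawed mouse plasma (1 µM final) and incubated at 37 °C. Aliquots were precipitated in acetonitrile containing buspirone, shaken 5 min and centrifuged at 4000g for 10 min. Supernatant was analysed by LC-MS/MS. Percent remaining = concentration at each time / t0 concentration × 100; mean of at least three experiments.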

Data set [1] has as its target T1, Peroxisome proliferator-activated receptor alpha (Homo sapiens, UniProt Q07869).
T1 sequence (Q07869 whole entry): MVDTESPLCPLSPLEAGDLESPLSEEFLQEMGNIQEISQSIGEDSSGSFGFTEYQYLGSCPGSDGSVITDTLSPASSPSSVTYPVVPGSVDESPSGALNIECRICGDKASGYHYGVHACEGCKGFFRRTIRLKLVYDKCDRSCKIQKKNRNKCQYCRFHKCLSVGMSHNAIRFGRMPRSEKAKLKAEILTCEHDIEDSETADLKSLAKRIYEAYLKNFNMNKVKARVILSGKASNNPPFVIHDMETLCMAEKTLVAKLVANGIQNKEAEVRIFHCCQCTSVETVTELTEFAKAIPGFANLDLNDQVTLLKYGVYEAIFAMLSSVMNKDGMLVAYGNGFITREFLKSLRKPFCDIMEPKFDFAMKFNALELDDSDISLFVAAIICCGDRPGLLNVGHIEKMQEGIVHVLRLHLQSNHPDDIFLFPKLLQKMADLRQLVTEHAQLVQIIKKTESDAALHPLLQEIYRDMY
In words: Antagonist activity at human PPAR-alpha assessed as inhibition of GW7647-induced effect after overnight incubation by cell-based luciferase reporter gene assay. In general terms: Reporter assays use an easily measured gene product as a stand-in for the process of interest.

Data set [2] can be described thus: Solubility of the compound in aqueous buffer at pH 7.4 after 24 hrs by LC-MS/MS analysis. It counts as physicochemical. Summed up:
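Compound from a 10 mM DMSO stock was added to pH 7.4 buffer, vortexed 2 min, then shaken on an orbital shaker for 24 h at room temperature. Samples were then vacuum-filtered through a polycarbonate membrane before measurement.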

Data set [3] can be described thus: Metabolic stability in mouse plasma assessed as compound remaining at 1 uM after 30 mins by LC-MS/MS analysis. It counts as ADME, cell-free. The note with it: read-out: Stability. Summed up:
as §2

A short description of data set [4]: Metabolic stability in mouse plasma assessed as compound remaining at 1 uM after 60 mins by LC-MS/MS analysis. It counts as ADME, cell-free. The note with it: read-out: Stability. Summed up: as §2
The nature of data set [5]: as §1. The class given is ADME, cell-free. The note with it: read-out: Stability. Summed up: as §2
The target of data set [6] is T1, Peroxisome proliferator-activated receptor alpha. The data set is described as follows: Agonist activity at human PPAR-alpha.

As for `CCn1c(CCCc2ccc(-c3ccc(NS(=O)(=O)Cc4ccccc4)cc3)cc2)nn(Cc2ccc(C(C)(C)C)cc2)c1=O`, the Stability in the data set with Plasma is recorded as 133.9%. In addition, the IC50 in data set [1] came out at 311 nM. In data set [2], this compound showed a solubility at 24 h of 0.012 µM (≈ 0.00747 µg/mL).
In the case of `CCn1c(CCCc2ccc(CC(C)(C)C(=O)NS(=O)(=O)c3ccccc3)cc2)nn(Cc2ccc(C(C)(C)C)cc2)c1=O`, the remaining at 0.5 h, 1 µM in data set [3] was determined as 80%. Also, the IC50 in data set [1] worked out at 60 nM. Also, the remaining at 1 h, 1 µM in data set [4] was determined as 62.3%.
Take `CCn1c(CCCc2ccc(-c3cccc(NS(=O)(=O)c4ccccc4)c3)cc2)nn(Cc2ccc(C(C)(C)C)cc2)c1=O`: the Stability in the data set on Plasma stood at 136%. Further, the IC50 in data set [1] amounted to 386 nM. In addition, the concentration in solution in data set [2] (solubility at 24 h) was 0.037 µM (≈ 0.0225 µg/mL).
Turning to `CCn1c(CCCc2ccc(OC(C)(C)C(=O)NS(=O)(=O)c3ccc(C)cc3)cc2)nn(Cc2ccc(C(C)(C)C)cc2)c1=O`, in data set [3], the remaining at 0.5 h, 1 µM was 73.1%. Further, the IC50 in data set [1] came out at 2.8 nM. Also, the remaining at 1 h, 1 µM in data set [4] is 63.7%.
In the case of `CCn1c(CCCc2ccc(OC(C)(C)C(=O)NS(=O)(=O)c3ccc(C(F)(F)F)cc3)cc2)nn(Cc2ccc(C(C)(C)C)cc2)c1=O`, the remaining at 24 h, 1 µM in data set [5] was determined as 53.7%. The remaining at 0.5 h, 1 µM in data set [3] stood at 103%. Moreover, the IC50 in data set [1] stood at 34 nM. Moreover, the remaining at 1 h, 1 µM in data set [4] was 105%.
On to `CCn1c(CCCc2ccc(-c3ccc(NS(=O)(=O)c4ccccc4)cc3)cc2)nn(Cc2ccc(C(C)(C)C)cc2)c1=O`, for which the Stability with Plasma was 124.7%. Besides, the IC50 in data set [1] was determined as 21 nM. In data set [2], this compound gave a solubility at 24 h of 0.018 µM (≈ 0.011 µg/mL).
For `CCn1c(CCCc2ccc(-c3cnc(NS(=O)(=O)c4ccccc4)cn3)cc2)nn(Cc2ccc(C(C)(C)C)cc2)c1=O`, the Stability in the data set on Plasma amounted to 131.2%. The IC50 in data set [1] was found to be 218 nM. In data set [2], this compound showed a solubility at 24 h of 4.9 µM (≈ 2.99 µg/mL).
Consider `CCn1c(CCCc2ccc(OC(C)(C)C(=O)NS(=O)(=O)C3CCCC3)cc2)nn(Cc2ccc(C(C)(C)C)cc2)c1=O`, for which the remaining at 0.5 h, 1 µM in data set [3] is 21%. Also, the IC50 in data set [1] turned out to be 4.6 nM. The remaining at 1 h, 1 µM in data set [4] was 7%.
`CCn1c(CCCc2ccc(OC(C)(C)C(=O)NS(=O)(=O)c3ccc(C(C)C)cc3)cc2)nn(Cc2ccc(C(C)(C)C)cc2)c1=O`: in data set [5], the remaining at 24 h, 1 µM was 2.7%. In addition, the remaining at 0.5 h, 1 µM in data set [3] is 89.5%. In data set [1], the 50% inhibitory concentration (IC50) turned out to be 13 nM. In addition, the remaining at 1 h, 1 µM in data set [4] was found to be 81.9%.
Consider `CCn1c(CCCc2ccc(OC(C)(C)C(=O)NS(=O)(=O)c3ccccc3)cc2)nn(Cc2ccc(C(C)(C)C)cc2)c1=O`, for which the remaining at 0.5 h, 1 µM in data set [3] worked out at 6.7%. Further, the remaining at 1 h, 1 µM in data set [4] turned out to be 0.7%.
As to `CCn1c(CCCc2ccc(-c3ccc(NS(=O)(=O)c4ccccc4)nc3)cc2)nn(Cc2ccc(C(C)(C)C)cc2)c1=O`, the Stability in the data set with Plasma is reported as 128.7%. For the same compound, the IC50 in data set [1] came out at 122 nM. In addition, the solubility at 24 h in data set [2] came to 0.014 µM (≈ 0.00854 µg/mL).
Consider `CCn1c(CCCc2ccc(OC(C)(C)C(=O)NS(=O)(=O)C3CCCCC3)cc2)nn(Cc2ccc(C(C)(C)C)cc2)c1=O`, for which, in data set [3], the remaining at 0.5 h, 1 µM worked out at 60.5%. The IC50 in data set [1] was 3 nM. In data set [4], the remaining at 1 h, 1 µM was 43.6%.
Turning to `CCn1c(CCCc2ccc(OC(C)(C)C(=O)NS(=O)(=O)c3cccnc3)cc2)nn(Cc2ccc(C(C)(C)C)cc2)c1=O`, the remaining at 24 h, 1 µM in data set [5] turned out to be 0.2%. For the same compound, in data set [3], the remaining at 0.5 h, 1 µM was determined as 82.4%. Further, in data set [1], the IC50 came to 80 nM. Further, in data set [4], the remaining at 1 h, 1 µM was 75.2%.
Consider `CCn1c(CCCc2ccc(OC(C)(C)C(=O)NS(=O)(=O)C3CC3)cc2)nn(Cc2ccc(C(C)(C)C)cc2)c1=O`, for which, in data set [3], the remaining at 0.5 h, 1 µM was determined as 1.7%. Besides, in data set [1], the IC50 came out at 6.6 nM. The remaining at 1 h, 1 µM in data set [4] was found to be 0.1%.
In the same order, the values of `CCn1c(CCCc2ccc(OC(C)(C)C(=O)NS(=O)(=O)c3ccoc3)cc2)nn(Cc2ccc(C(C)(C)C)cc2)c1=O` are 75.4%, 78 nM and 66.6%.
As to `CCn1c(CCCc2ccc(-c3ccc(NS(C)(=O)=O)cn3)cc2)nn(Cc2ccc(C(C)(C)C)cc2)c1=O`, the remaining at 24 h, 1 µM in data set [5] was 105%. For the same compound, in data set [1], the IC50 stood at 113 nM. Moreover, in data set [2], the concentration in solution (solubility at 24 h) was 0.423 µM (≈ 0.232 µg/mL).
On the same counts, the results for `CCn1c(CCCc2ccc(-c3ncc(NS(=O)(=O)c4ccccc4)cn3)cc2)nn(Cc2ccc(C(C)(C)C)cc2)c1=O` are 119%, 114 nM and 0.091 µM (≈ 0.0556 µg/mL).
Take `CCn1c(CCCc2ccc(OC(C)(C)C(=O)NS(=O)(=O)C3=CCOC=C3)cc2)nn(Cc2ccc(C(C)(C)C)cc2)c1=O`: the remaining at 0.5 h, 1 µM in data set [3] amounted to 86.9%. Moreover, in data set [1], the IC50 came to 42 nM. Also, the remaining at 1 h, 1 µM in data set [4] was 86.5%.
In data set [6], `C/C(=C/C(=O)c1ccccc1)N[C@@H](Cc1ccc(OCCc2nc(-c3ccccc3)oc2C)cc1)C(=O)O` showed an EC50 of 240 nM.
